According to ChEMBL document CHEMBL1142894, “Preparation of 5-aryl-3-alkylthio-l,2,4-triazoles and corresponding sulfones with antiinflammatory-analgesic activity” (Bioorg Med Chem, 2007):
Calls of active or inactive are those of the source. No cut-off for these calls is given here.

How the values were obtained:
[1] = test system: Mus musculus; assay: Inhibition of carrageenan-induced paw edema in Swiss albino mouse at 100 mg/kg, po after 270 mins relative to control; format: functional; settings: 4.5 h
Method in brief: (§1)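 Oral dosing in 0.5% CMC; vehicle to controls. Then carrageenan (0.5 mg/25 ll, freshly suspended in 154 mM saline) injected into the right hind paw subplantar tissue; saline into the left paw. Right-left footpad thickness difference measured by dial gauge calliper every 90 min over 6 h. Inhibition % is relative to vehicle control. n = 6; mean ± SEM.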

[2] = test system: Mus musculus; assay: Inhibition of p-benzoquinone-induced writhing in Swiss albino mouse at 25 mg/kg, po relative to control; format: functional
Method in brief: (§2)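 Mice, n = 6 per group, dosed orally with a suspension in 0.5% sodium CMC. 60 min later, 0.1 ml/10 g of 2.5% […] p-benzoquinone in distilled water given ip. Abdominal writhes counted per animal for 15 min, starting 5 min after injection. Expressed as % change in mean writhing count versus vehicle controls.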

[3] = test system: Mus musculus; assay: Inhibition of p-benzoquinone-induced writhing in Swiss albino mouse at 200 mg/kg, po relative to control; format: functional; method in brief: as §2
[4] = test system: Mus musculus; assay: Inhibition of carrageenan-induced paw edema in Swiss albino mouse at 25 mg/kg, po after 180 mins relative to control; format: functional; settings: 3 h; method in brief: as §1
[5] = test system: Mus musculus; assay: Antiinflammatory activity against carrageenan-induced paw edema in Swiss albino mouse assessed as swelling thickness at 200 mg/kg, po after 90 mins; format: functional; method in brief: as §1
[6] = test system: Mus musculus; assay: Analgesic activity against p-benzoquinone-induced abdominal constriction in Swiss albino mouse assessed as number of writhings at 100 mg/kg, po; format: functional, Abdomen
Method in brief: (§3)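 Test samples given orally in 0.5% CMC; vehicle to controls. 60 min later, 2.5% (v/v) p-benzoquinone in distilled water, 0.1 ml/10 g, given i.p. Mice housed singly; writhes counted for 15 min starting 5 min after injection. Activity is % change from vehicle controls. n = 6; mean ± SEM.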

[7] = test system: Mus musculus; assay: Antiinflammatory activity against carrageenan-induced paw edema in Swiss albino mouse assessed as swelling thickness at 100 mg/kg, po after 270 mins; format: functional; method in brief: as §1
[8] = test system: Mus musculus; assay: Gastric-ulcerogenic effect in Swiss albino mouse assessed as lesions at 100 mg/kg, po; format: functional, organism-based; design: dose 100 mg/kg
Method in brief: (§4)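 Mice killed under deep ether anesthesia 3 h after the writhing test; the oral dose in 0.5% CMC was the one used in that test. Stomachs removed, opened along the great curvature and examined under a dissecting microscope for lesions or bleeding. Reported as ratio of ulceration; n = 6.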

[9] = test system: Mus musculus; assay: Antiinflammatory activity against carrageenan-induced paw edema in Swiss albino mouse assessed as swelling thickness at 25 mg/kg, po after 180 mins; format: functional; method in brief: as §1
[10] = test system: Mus musculus; assay: Antiinflammatory activity against carrageenan-induced paw edema in Swiss albino mouse assessed as swelling thickness at 25 mg/kg, po after 360 mins; format: functional; method in brief: as §1
[11] = test system: Mus musculus; assay: Antiinflammatory activity against carrageenan-induced paw edema in Swiss albino mouse assessed as swelling thickness at 50 mg/kg, po after 270 mins; format: functional; method in brief: as §1
[12] = test system: Mus musculus; assay: Antiinflammatory activity against carrageenan-induced paw edema in Swiss albino mouse assessed as swelling thickness at 200 mg/kg, po after 360 mins; format: functional; method in brief: as §1
[13] = test system: Mus musculus; assay: Antiinflammatory activity against carrageenan-induced paw edema in Swiss albino mouse assessed as swelling thickness at 50 mg/kg, po after 90 mins; format: functional; method in brief: as §1
[14] = test system: Mus musculus; assay: Inhibition of carrageenan-induced paw edema in Swiss albino mouse at 50 mg/kg, po after 360 mins relative to control; format: functional; settings: 6 h
Method in brief: (§5)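 Mice, n = 6 per group. Test agent given orally as a suspension in 0.5% sodium CMC in distilled water; controls received vehicle only. Afterwards, 0.5 mg/25 ll carrageenan in saline (154 mM NaCl) injected subplantar into the right hind paw, saline into the left. Right-minus-left footpad thickness measured by dial gauge caliper every 90 min for 6 h. Inhibition is relative to vehicle-control group means.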

[15] = test system: Mus musculus; assay: Inhibition of carrageenan-induced paw edema in Swiss albino mouse at 50 mg/kg, po after 180 mins relative to control; format: functional; settings: 3 h; method in brief: as §1
[16] = test system: Mus musculus; assay: Inhibition of p-benzoquinone-induced writhing in Swiss albino mouse at 100 mg/kg, po relative to control; format: functional; method in brief: as §2
[17] = test system: Mus musculus; assay: Antiinflammatory activity against carrageenan-induced paw edema in Swiss albino mouse assessed as swelling thickness at 100 mg/kg, po after 90 mins; format: functional; method in brief: as §1
[18] = test system: Mus musculus; assay: Analgesic activity against p-benzoquinone-induced abdominal constriction in Swiss albino mouse assessed as number of writhings at 50 mg/kg, po; format: functional, Abdomen; method in brief: as §3
[19] = test system: Mus musculus; assay: Antiinflammatory activity against carrageenan-induced paw edema in Swiss albino mouse assessed as swelling thickness at 50 mg/kg, po after 360 mins; format: functional; method in brief: as §1
[20] = test system: Mus musculus; assay: Inhibition of carrageenan-induced paw edema in Swiss albino mouse at 50 mg/kg, po after 270 mins relative to control; format: functional; settings: 4.5 h; method in brief: as §5
[21] = test system: Mus musculus; assay: Inhibition of carrageenan-induced paw edema in Swiss albino mouse at 50 mg/kg, po after 90 mins relative to control; format: functional; settings: 1.5 h; method in brief: as §5
[22] = test system: Mus musculus; assay: Inhibition of carrageenan-induced paw edema in Swiss albino mouse at 100 mg/kg, po after 180 mins relative to control; format: functional; settings: 3 h; method in brief: as §1
[23] = test system: Mus musculus; assay: Inhibition of carrageenan-induced paw edema in Swiss albino mouse at 25 mg/kg, po after 270 mins relative to control; format: functional; settings: 4.5 h; method in brief: as §1
[24] = test system: Mus musculus; assay: Antiinflammatory activity against carrageenan-induced paw edema in Swiss albino mouse assessed as swelling thickness at 200 mg/kg, po after 180 mins; format: functional; method in brief: as §1
[25] = test system: Mus musculus; assay: Inhibition of carrageenan-induced paw edema in Swiss albino mouse at 25 mg/kg, po after 90 mins relative to control; format: functional; settings: 1.5 h; method in brief: as §1
[26] = test system: Mus musculus; assay: Antiinflammatory activity against carrageenan-induced paw edema in Swiss albino mouse assessed as swelling thickness at 100 mg/kg, po after 360 mins; format: functional; method in brief: as §1
[27] = test system: Mus musculus; assay: Gastric-ulcerogenic effect in Swiss albino mouse assessed as lesions at 25 mg/kg, po; format: functional, organism-based; design: dose 25 mg/kg; method in brief: as §4
[28] = test system: Mus musculus; assay: Analgesic activity against p-benzoquinone-induced abdominal constriction in Swiss albino mouse assessed as number of writhings at 200 mg/kg, po; format: functional, Abdomen; method in brief: as §3
[29] = test system: Mus musculus; assay: Inhibition of carrageenan-induced paw edema in Swiss albino mouse at 100 mg/kg, po after 360 mins relative to control; format: functional; settings: 6 h; method in brief: as §1
[30] = test system: Mus musculus; assay: Gastric-ulcerogenic effect in Swiss albino mouse assessed as lesions at 50 mg/kg, po; format: functional, organism-based; design: dose 50 mg/kg; method in brief: as §4
[31] = test system: Mus musculus; assay: Antiinflammatory activity against carrageenan-induced paw edema in Swiss albino mouse assessed as swelling thickness at 25 mg/kg, po after 270 mins; format: functional; method in brief: as §1
[32] = test system: Mus musculus; assay: Antiinflammatory activity against carrageenan-induced paw edema in Swiss albino mouse assessed as swelling thickness at 100 mg/kg, po after 180 mins; format: functional; method in brief: as §1
[33] = test system: Mus musculus; assay: Inhibition of p-benzoquinone-induced writhing in Swiss albino mouse at 50 mg/kg, po relative to control; format: functional; method in brief: as §2
[34] = test system: Mus musculus; assay: Antiinflammatory activity against carrageenan-induced paw edema in Swiss albino mouse assessed as swelling thickness at 200 mg/kg, po after 270 mins; format: functional; method in brief: as §1
[35] = test system: Mus musculus; assay: Gastric-ulcerogenic effect in Swiss albino mouse assessed as lesions at 200 mg/kg, po; format: functional, organism-based; design: dose 200 mg/kg; method in brief: as §4
[36] = test system: Mus musculus; assay: Inhibition of carrageenan-induced paw edema in Swiss albino mouse at 25 mg/kg, po after 360 mins relative to control; format: functional; settings: 6 h; method in brief: as §1
[37] = test system: Mus musculus; assay: Inhibition of carrageenan-induced paw edema in Swiss albino mouse at 100 mg/kg, po after 90 mins relative to control; format: functional; settings: 1.5 h; method in brief: as §1
[38] = test system: Mus musculus; assay: Antiinflammatory activity against carrageenan-induced paw edema in Swiss albino mouse assessed as swelling thickness at 25 mg/kg, po after 90 mins; format: functional; method in brief: as §1
[39] = test system: Mus musculus; assay: Analgesic activity against p-benzoquinone-induced abdominal constriction in Swiss albino mouse assessed as number of writhings at 25 mg/kg, po; format: functional, Abdomen; method in brief: as §3
[40] = test system: Mus musculus; assay: Antiinflammatory activity against carrageenan-induced paw edema in Swiss albino mouse assessed as swelling thickness at 50 mg/kg, po after 180 mins; format: functional; method in brief: as §1

Work on `CSc1nnc(-c2ccc(Cl)cc2)[nH]1` yielded an inhibition in vivo at 100 mg/kg [1] of 26.9%, an inhibition in vivo at 25 mg/kg [2] of 13% and an inhibition in vivo at 200 mg/kg [3] of 15.8%. The inhibition in vivo at 25 mg/kg [4] was 17.7%, the Activity [5] was 54.7 10^-2mm and the Activity [6] was 34.1. For the same compound, the Activity [7] was 43 10^-2mm, the Activity [8] was “Active” and the Activity [9] was 48.9 10^-2mm. For the same compound, the Activity [10] was 58.9 10^-2mm, the Activity [11] was 42.2 10^-2mm and the Activity [12] was 76.8 10^-2mm. The Activity [13] was 37.4 10^-2mm, the inhibition in vivo at 50 mg/kg [14] was 34.6% and the inhibition in vivo at 50 mg/kg [15] was 30.6%. For the same compound, the inhibition in vivo at 100 mg/kg [16] was 27.9%, the Activity [17] was 34 10^-2mm and the Activity [18] was 34.1. For the same compound, the Activity [19] was 47.1 10^-2mm, the inhibition in vivo at 50 mg/kg [20] was 34.9% and the inhibition in vivo at 50 mg/kg [21] was 29.7%. The inhibition in vivo at 100 mg/kg [22] was 25.6%, the inhibition in vivo at 25 mg/kg [23] was 20.5% and the Activity [24] was 61.2 10^-2mm. For the same compound, the inhibition in vivo at 25 mg/kg [25] was 18.2%, the Activity [26] was 48 10^-2mm and the Activity [27] was “Active”. For the same compound, the Activity [28] was 43.3, the inhibition in vivo at 100 mg/kg [29] was 30.2% and the Activity [30] was “Active”. The Activity [31] was 51.5 10^-2mm, the Activity [32] was 38.3 10^-2mm and the inhibition in vivo at 50 mg/kg [33] was 33.7%. For the same compound, the Activity [34] was 65.9 10^-2mm, the Activity [35] was “Active” and the inhibition in vivo at 25 mg/kg [36] was 18.2%. The inhibition in vivo at 100 mg/kg [37] was 24.1%, the Activity [38] was 43.5 10^-2mm and the Activity [39] was 44.7. The Activity [40] was 41.2 10^-2mm.
